Results taken from ChEMBL document CHEMBL4130346, “New quinoline-arylamidine hybrids: Synthesis, DNA/RNA binding and antitumor activity” (Eur J Med Chem, 2017).
≈ marks a conversion by molar mass, not a printed value. Calls of active or inactive are those of the source. The rule behind the calls is not given here.

How the values were obtained:
[1] = tested on: Caco-2; experiment: Growth inhibition of human Caco2 cells after 72 hrs by MTT assay; assay type: functional; details: Caco-2, 72 h
How it was run: (§1)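 Adherent cells (2x10^4 cells/cm3) attached overnight, then were exposed to compound for 72 h. Medium was replaced with 5 mg/cm3 MTT, formazan was dissolved in DMSO and absorbance read at 595 nm. Percent growth was taken relative to untreated control minus background. GI50 came from a variable-slope log-inhibitor fit, as mean ± SD of three independent experiments in triplicate.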

[2] = tested on: Raji; experiment: Growth inhibition of human Raji cells after 72 hrs by MTT assay; assay type: functional
How it was run: (§2)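 Leukemia cells (1x10^5 cells/cm3) were exposed to compound for 72 h, then MTT (5 mg/cm3) was added for 4 h. Formazan was dissolved with 10% SDS in 0.01 mol dm-3 HCl and absorbance read at 595 nm. Percent growth was taken versus untreated control minus background. GI50 came from a variable-slope fit, as mean ± SD of three independent experiments in triplicate.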

[3] = tested on: K562; experiment: Growth inhibition of human K562 cells after 72 hrs by MTT assay; assay type: functional; details: K562, 72 h; how it was run: as §2
[4] = Growth inhibition of MDCK1 cells after 72 hrs by MTT assay; design: species or system Canis lupus familiaris; details: dog; how it was run: as §1
[5] = Chemical stability in aqueous solution after several weeks; assay type: physicochemical; details: buffer
How it was run: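 Aqueous compound solutions were monitored for several weeks by UV-Vis absorbance at 220-900 nm. Linearity with concentration was checked up to 3.5 × 10^-5 mol dm-3, and spectra were recorded at 25–90 °C with reproducibility checked on cooling to 25 °C.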

[6] = Solubility of the compound in DMSO; assay type: physicochemical
[7] = tested on: HeLa; experiment: Growth inhibition of human HeLa cells after 72 hrs by MTT assay; assay type: functional; how it was run: as §1
[8] = tested on: Calf thymus DNA; experiment: Binding affinity to calf thymus DNA assessed as change in melting temperature at 0.3 compound to ds-polynucleotide ratio by spectrophotometric method; assay type: nucleic-acid assay; details: Bos taurus
How it was run: (§3)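 Thermal melting of ct-DNA (sonicated, filtered) or polyA-polyU in Na cacodylate buffer, I = 0.05 mol dm-3, pH 7.0, at given r = [compound]/[polynucleotide]; polynucleotide as phosphate concentration. Tm from maximum of first derivative, checked by tangent method. ΔTm = Tm(complex) − Tm(free nucleic acid), average of at least two measurements, error ±0.5 °C.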

[9] = tested on: Calf thymus DNA; experiment: Disruption of calf thymus DNA helix at 0.1, 0.3, 0.5, 0.7 compound to ds-polynucleotide ratio by CD-spectrophotometric method; assay type: nucleic-acid assay; details: Bos taurus
How it was run: (§4)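 Induced CD spectra were recorded in 1 cm quartz cuvettes in Na cacodylate buffer (I = 0.05 mol dm-3, pH 7.0) with ct-DNA or polyA-polyU. Compound was added at r = [compound]/[polynucleotide] = 0.1, 0.3, 0.5 and 0.7. The CD signal was followed as a function of r.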

[10] = tested on: Calf thymus DNA; experiment: Binding affinity to calf thymus DNA assessed as change in melting temperature at 0.5 compound to ds-polynucleotide ratio by spectrophotometric method; assay type: nucleic-acid assay; details: Bos taurus; how it was run: as §3
[11] = tested on: Calf thymus DNA; experiment: Binding affinity to calf thymus DNA assessed as change in melting temperature at 0.1 compound to ds-polynucleotide ratio by spectrophotometric method; assay type: nucleic-acid assay; details: Bos taurus; how it was run: as §3
[12] = tested on: Calf thymus DNA; experiment: Binding affinity to calf thymus DNA minor groove at 0.1, 0.3, 0.5, 0.7 compound to ds-polynucleotide ratio by CD-spectrophotometric method; assay type: nucleic-acid assay; details: Bos taurus; how it was run: as §4
[13] = tested on: Calf thymus DNA; experiment: Binding affinity to calf thymus DNA by UV-vis spectrophotometric method; assay type: nucleic-acid assay; details: Bos taurus
How it was run: (§5)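 UV-Vis titration at room temperature in Na cacodylate buffer (I = 0.05 mol dm-3, pH 7.0). Portions of ct-DNA or polyA-polyU were added to a fixed compound concentration until saturation, with dilution correction. Polynucleotide was measured as phosphate. Ks and n were obtained by Scatchard analysis, together with the hypochromic change at the absorption maximum.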

[14] = Binding affinity to polyA-polyU (unknown origin) by UV-vis spectrophotometric method; how it was run: as §5
[15] = tested on: Calf thymus DNA; experiment: Binding affinity to calf thymus DNA assessed as hypochromic effect by UV-vis spectrophotometric method; assay type: nucleic-acid assay; details: Bos taurus; how it was run: as §5
[16] = Binding affinity to polyA-polyU (unknown origin) assessed as change in melting temperature at 0.3 compound to ds-polynucleotide ratio by spectrophotometric method; how it was run: as §3
[17] = tested on: K562; experiment: Cell cycle arrest in human K562 cells assessed as accumulation at sub-G0 phase at 10^-5 mol/dm'3 after 24 hrs by propidium iodide staining-based flow cytometric method; assay type: functional
[18] = Binding affinity to polyA-polyU (unknown origin) major groove at 0.1, 0.3, 0.5, 0.7 compound to ds-polynucleotide ratio by CD-spectrophotometric method; how it was run: as §4
[19] = Solubility of the compound in water; assay type: physicochemical
[20] = tested on: K562; experiment: Cell cycle arrest in human K562 cells assessed as decrease in cell levels at G2-M phase at 10^-5 mol/dm'3 after 24 hrs by propidium iodide staining-based flow cytometric method; assay type: functional
[21] = Binding affinity to polyA-polyU (unknown origin) assessed as change in melting temperature at 0.1 compound to ds-polynucleotide ratio by spectrophotometric method; how it was run: as §3
[22] = tested on: K562; experiment: Cell cycle arrest in human K562 cells assessed as decrease in cell levels at S phase at 10^-5 mol/dm'3 after 24 hrs by propidium iodide staining-based flow cytometric method; assay type: functional
[23] = Binding affinity to polyA-polyU (unknown origin) assessed as hypochromic effect by UV-vis spectrophotometric method; how it was run: as §5
[24] = Binding affinity to polyA-polyU (unknown origin) assessed as change in melting temperature at 0.5 compound to ds-polynucleotide ratio by spectrophotometric method; how it was run: as §3
[25] = tested on: K562; experiment: Cell cycle arrest in human K562 cells assessed as accumulation at G0-G1 phase at 10^-5 mol/dm'3 after 24 hrs by propidium iodide staining-based flow cytometric method; assay type: functional
[26] = Induction of polyA-polyU (unknown origin) intercalation at 0.1, 0.3, 0.5, 0.7 compound to ds-polynucleotide ratio by CD-spectrophotometric method; how it was run: as §4

| SMILES | GI50 [1] [µM] | GI50 [2] [µM] | GI50 [3] [µM] | GI50 at 72 h [4] [µM] | Stability [5] | solubility [6] [µM] | GI50 [7] [µM] | ΔTm [8] [°C] | Activity [9] | ΔTm [10] [°C] | ΔTm [11] [°C] | Activity [12] | log Ks [14] | Activity [15] [%] | ΔTm [16] [°C] | solubility [19] [µM] | ΔTm [21] [°C] | Activity [22] | Activity [23] | ΔTm [24] [°C] | other results |
| --- | --- | --- | --- | --- | --- | --- | --- | --- | --- | --- | --- | --- | --- | --- | --- | --- | --- | --- | --- | --- | --- |
| N#Cc1ccc(Oc2ccnc3cc(Cl)ccc23)cc1 | > 100 | 91.4 | 86.7 | 88.5 | Stable | 1000 (≈ 281 µg/mL) | > 100 |  |  |  |  |  |  |  |  |  |  |  |  |  |  |
| N#Cc1ccc2nc(-c3ccc(OCCNc4ccnc5cc(Cl)ccc45)cc3)[nH]c2c1 | 28.3 | 5.2 | 7.8 | 22.1 | Stable | 1000 (≈ 440 µg/mL) | 56.6 | 2.58 | Active | 2.6 | 3.96 | Active |  |  |  |  |  |  |  |  |  |
| N#Cc1ccc2nc(-c3ccc(Oc4ccnc5cc(Cl)ccc45)cc3)[nH]c2c1 | > 100 | > 100 | > 100 | 93.1 | Stable | 1000 (≈ 397 µg/mL) | > 100 |  |  |  |  | Active |  |  |  |  |  |  |  |  |  |
| CC(C)CNC(=N)c1ccc2nc(-c3ccc(OCCNc4ccnc5cc(Cl)ccc45)cc3)[nH]c2c1.Cl.Cl.Cl | > 100 | 28.5 | 15.1 | 94.1 | Stable |  | > 100 | 8.15 | Active | 8.67 | 4.31 | Active | 7.02 | 32.2 | 0.75 | 1000 | 1.24 | Active | 26% |  | log Ks [13]: 6.51; Activity [17]: Active; Activity [18]: Active; Activity [20]: Active |
| Cl.Cl.Cl.N=C(NC1CCCC1)c1ccc2nc(-c3ccc(OCCNc4ccnc5cc(Cl)ccc45)cc3)[nH]c2c1 | > 100 | 17.1 | 11.4 | 99.2 | Stable |  | > 100 | 7.8 | Active | 7.8 | 3.71 | Active | 6.81 | 24.4 | 1.14 | 1000 | 3.02 | Active | 49.7% | 4.67 to 35.4 | log Ks [13]: 6.29; Activity [18]: Active |
| N#Cc1ccc(OCCNc2ccnc3cc(Cl)ccc23)cc1 | 95.3 | 6.2 | 7.2 | > 100 | Stable | 1000 (≈ 324 µg/mL) | 84.4 |  |  |  |  |  | inactive | 26.2 |  |  |  | Active | inactive |  | Activity [25]: Active; Activity [20]: Active |
| Cl.Cl.Cl.N=C(NC1CCCC1)c1ccc(Oc2ccnc3cc(Cl)ccc23)cc1 | 13.5 | 19.7 | 18.8 | 35 | Stable |  | 48.6 | 1.43 |  | 1.51 | 1.35 |  |  |  | 0.65 | 1000 | 0.64 | Active |  | 0.28 | Activity [25]: Active; Activity [20]: Active |
| Cl.Cl.Cl.Clc1ccc2c(NCCOc3ccc(-c4nc5ccc(C6=NCCN6)cc5[nH]4)cc3)ccnc2c1 | 117 | 27.5 | 8.6 | > 100 | Stable |  | > 100 |  | Active |  | 5.75 | Active | 6.71 | 21.6 to 26 | 5.16 | 1000 | 4.62 | Active | 37.7% | 8.86 to 33.5 | Activity [17]: Active; Activity [18]: Active |
| CC(C)CNC(=N)c1ccc(Oc2ccnc3cc(Cl)ccc23)cc1.Cl.Cl.Cl | 71.9 | 25.5 | 16.9 | 30.3 | Stable |  | 52.3 | 1.97 |  | 1.85 | 1.91 |  |  |  | -0.8 | 1000 | -0.71 | Active |  | -0.44 | Activity [25]: Active; Activity [20]: Active |
| CC(C)CNC(=N)c1ccc2nc(-c3ccc(Oc4ccnc5cc(Cl)ccc45)cc3)[nH]c2c1.Cl.Cl.Cl | 43.2 | 46.7 | 59.7 | 53.5 | Stable |  | 57 | 1.41 |  | 2.08 | 1.07 | Active | 6.05 | 60.2 | 0.78 | 1000 | 1.64 |  | 17.9% | 0.25 | log Ks [13]: 5.88; Activity [26]: Active |
| CC(C)NC(=N)c1ccc2nc(-c3ccc(Oc4ccnc5cc(Cl)ccc45)cc3)[nH]c2c1.Cl.Cl.Cl | 53.3 | 48.2 | 69 | 61.8 | Stable |  | 51.3 | 1.75 |  | 2.24 | 1.07 | Active | 5.36 | 60 | 1.32 | 1000 | -0.44 |  | 26.8% | 0.43 | log Ks [13]: 7.87; Activity [26]: Active |
